Source: ChEMBL document CHEMBL4270606, “Pyridine bioisosteres of potent GluN2B subunit containing NMDA receptor antagonists with benzo[7]annulene scaffold” (Eur J Med Chem, 2018)

How the values were obtained:
[1] = molecular target: T1, Sigma intracellular receptor 2 (Rattus norvegicus, UniProt Q5U3Y7); assay: Displacement of [3H]-di-o-tolylguanidine from sigma2 receptor in rat liver membranes incubated for 120 mins by scintillation counting method; type: cell membranes, Membrane
T1 sequence (Q5U3Y7 whole entry): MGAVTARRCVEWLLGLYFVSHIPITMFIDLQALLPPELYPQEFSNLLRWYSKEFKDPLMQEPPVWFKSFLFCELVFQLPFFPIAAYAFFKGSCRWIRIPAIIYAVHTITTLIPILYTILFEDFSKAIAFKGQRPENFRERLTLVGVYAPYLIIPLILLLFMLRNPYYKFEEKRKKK

[2] = Displacement of [3H]-(+)-MK-801 from PCP binding site of NMDA receptor in pig brain cortex membranes after 120 mins by solid scintillation counting; type: cell membranes, Sus scrofa
Outline: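 Pig brain cortex membranes (about 100 µg protein) incubated with 2 nM [3H]-(+)-MK-801 and test compound at 10^-5 to 10^-9 mol/L (final) in 5 mM TRIS/1 mM EDTA, pH 7.5, at rt with shaking. Nonspecific binding defined with 10 µM unlabeled (+)-MK-801. Filtration, melted solid scintillator, [3H] counting. Duplicates. IC50 by non-linear regression, converted to Ki via Cheng-Prusoff (Kd 2.26 nM). Mean ± SEM of three experiments.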

[3] = molecular target: Sigma non-opioid intracellular receptor 1 (Cavia porcellus, UniProt Q60492); assay: Displacement of [3H]-(+)-pentazocine from sigma1 receptor in guinea pig brain cortex membrane after 120 mins by scintillation counting method; type: cell membranes
Sigma non-opioid intracellular receptor 1, sequence (Q60492 whole entry): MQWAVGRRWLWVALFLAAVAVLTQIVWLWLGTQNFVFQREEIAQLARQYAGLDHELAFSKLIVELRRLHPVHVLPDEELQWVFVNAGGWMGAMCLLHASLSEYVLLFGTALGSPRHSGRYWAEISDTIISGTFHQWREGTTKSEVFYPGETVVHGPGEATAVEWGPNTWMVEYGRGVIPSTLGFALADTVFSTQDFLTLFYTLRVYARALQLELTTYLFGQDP

Sus scrofa = species: Sus scrofa; assay: Displacement of [3H]-(+)-MK-801 from PCP binding site of NMDA receptor in pig brain cortex membranes at 1 uM after 120 mins by solid scintillation counting relative to control; type: cell membranes
Outline: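 Single 1 µM test concentration: inhibition (%) of 2 nM [3H]-(+)-MK-801 binding to pig brain cortex membranes (about 100 µg protein). Buffer was 5 mM TRIS/1 mM EDTA, pH 7.5, at rt. Nonspecific binding defined with 10 µM unlabeled (+)-MK-801. Bound radioactivity collected by filtration and counted by solid scintillation.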

[4] = molecular target: Glutamate NMDA receptor; GRIN1/GRIN2B (Homo sapiens, UniProt Q05586+Q13224); assay: Displacement of [3H]-ifenprodil from GluN1a/GluN2B (unknown origin) expressed in L(tk-) cell membranes after 120 mins by scintillation counting analysis
Glutamate NMDA receptor; GRIN1/GRIN2B, sequence (Q13224 whole entry, other chains not shown): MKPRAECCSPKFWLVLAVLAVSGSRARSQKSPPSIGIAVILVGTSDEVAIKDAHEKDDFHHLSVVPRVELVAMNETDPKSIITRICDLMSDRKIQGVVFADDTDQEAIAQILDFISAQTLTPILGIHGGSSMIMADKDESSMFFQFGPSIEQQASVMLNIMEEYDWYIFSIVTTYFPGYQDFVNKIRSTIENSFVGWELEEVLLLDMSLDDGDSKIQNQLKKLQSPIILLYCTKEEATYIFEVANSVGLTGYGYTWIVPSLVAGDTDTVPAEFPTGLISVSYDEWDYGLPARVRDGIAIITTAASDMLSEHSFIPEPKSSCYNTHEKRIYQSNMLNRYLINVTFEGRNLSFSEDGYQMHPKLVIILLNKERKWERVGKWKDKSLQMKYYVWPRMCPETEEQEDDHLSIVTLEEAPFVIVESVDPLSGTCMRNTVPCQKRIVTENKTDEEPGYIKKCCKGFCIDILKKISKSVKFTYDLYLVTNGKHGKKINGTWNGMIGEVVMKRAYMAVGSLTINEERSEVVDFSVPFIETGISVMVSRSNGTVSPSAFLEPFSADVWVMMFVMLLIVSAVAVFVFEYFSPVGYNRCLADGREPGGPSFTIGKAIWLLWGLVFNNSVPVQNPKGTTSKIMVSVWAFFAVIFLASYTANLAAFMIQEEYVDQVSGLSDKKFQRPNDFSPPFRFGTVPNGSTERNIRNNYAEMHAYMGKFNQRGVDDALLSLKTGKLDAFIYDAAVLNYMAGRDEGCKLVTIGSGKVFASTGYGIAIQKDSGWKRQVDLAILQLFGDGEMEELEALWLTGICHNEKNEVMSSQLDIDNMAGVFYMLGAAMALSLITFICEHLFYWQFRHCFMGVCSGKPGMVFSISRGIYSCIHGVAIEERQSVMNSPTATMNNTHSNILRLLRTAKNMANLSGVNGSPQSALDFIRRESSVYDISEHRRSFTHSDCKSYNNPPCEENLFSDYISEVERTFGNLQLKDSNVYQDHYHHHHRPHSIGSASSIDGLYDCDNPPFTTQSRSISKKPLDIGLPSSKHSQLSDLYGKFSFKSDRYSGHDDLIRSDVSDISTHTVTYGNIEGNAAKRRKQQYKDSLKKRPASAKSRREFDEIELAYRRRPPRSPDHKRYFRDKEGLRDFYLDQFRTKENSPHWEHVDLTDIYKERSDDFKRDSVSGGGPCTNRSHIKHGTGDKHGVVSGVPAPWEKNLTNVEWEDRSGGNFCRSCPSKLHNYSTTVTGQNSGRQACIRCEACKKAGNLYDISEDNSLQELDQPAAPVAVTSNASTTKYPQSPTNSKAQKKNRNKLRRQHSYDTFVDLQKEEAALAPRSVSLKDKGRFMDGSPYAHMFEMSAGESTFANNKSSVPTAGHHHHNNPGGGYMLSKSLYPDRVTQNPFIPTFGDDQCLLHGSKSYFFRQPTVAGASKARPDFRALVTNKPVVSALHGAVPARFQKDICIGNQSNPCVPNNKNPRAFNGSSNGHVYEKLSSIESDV

Compound	Ki [1] [µM]	IC50 [2] [µM]	Ki [3] [µM]	inhibition (Sus scrofa) [%]	Ki [4] [µM]
c1ccc(CNC2CCc3cccnc3CC2)cc1 (stereo not given)	0.49	> 1	0.942	0	> 1
CN(CCCc1ccccc1)C1CCc2cccnc2CC1 (stereo not given)	0.068	> 1	0.261	0	0.445
CN(CCCCc1ccccc1)C1CCc2cccnc2CC1 (stereo not given)	0.115	> 1	0.263	5	0.477
c1ccc(CCCNC2CCc3cccnc3CC2)cc1 (stereo not given)	0.276	> 1	0.992	10	0.302
c1ccc(CCCCNC2CCc3cccnc3CC2)cc1 (stereo not given)	0.068	> 1	0.214	8	0.149
